Test results from ChEMBL document CHEMBL4257595, “Improving the Selectivity of PACE4 Inhibitors through Modifications of the P1 Residue” (J Med Chem, 2018).
Calls of active or inactive are those of the source. The calls are words filed in the database; no cut-off is given here. Square brackets hold non-standard residues; d marks the D form. Peptide text beside a SMILES is read from it. * marks the point of attachment. NH(4-amidinobenzyl) = N=C(N)c1ccc(CN*)cc1

Columns and labels:
Homo sapiens = organism: Homo sapiens; assay: Selectivity ratio of Ki for recombinant human furin to Ki for recombinant human PACE4
How it was run: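 Ratio of Ki values. Furin Ki measured at 0.54 nM enzyme in Hepes pH 7.5; PACE4 Ki measured at 20.18 nM enzyme in Bis-Tris pH 6.5. Both used 100 µM pGlu-RTKR-AMC with fluorescence at ex 370 / em 460 nm, and Ki came from Cheng-Prusoff (Morrison's equation for one PACE4 value).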

LNCaP [1] = assay: Antiproliferative activity against human LNCAP cells after 72 hrs by MTT assay; assay type: functional, cell-based
How it was run: (§1)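 MTT proliferation read-out. DU145 cultured in RPMI-1640 with 5% FBS; LNCaP cultured in RPMI-1640 with 10% FBS. IC50 calculated from dose-response curves.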

DU-145 [2] = assay: Antiproliferative activity against human DU145 cells after 72 hrs by MTT assay; assay type: functional, cell-based; how it was run: as §1
Furin = Furin (Homo sapiens, UniProt P09958); assay: Inhibition of recombinant human furin using pGlu-Arg-Thr-Lys-Arg-AMC peptide as substrate by spectrofluorometry
Furin, sequence (P09958 whole entry): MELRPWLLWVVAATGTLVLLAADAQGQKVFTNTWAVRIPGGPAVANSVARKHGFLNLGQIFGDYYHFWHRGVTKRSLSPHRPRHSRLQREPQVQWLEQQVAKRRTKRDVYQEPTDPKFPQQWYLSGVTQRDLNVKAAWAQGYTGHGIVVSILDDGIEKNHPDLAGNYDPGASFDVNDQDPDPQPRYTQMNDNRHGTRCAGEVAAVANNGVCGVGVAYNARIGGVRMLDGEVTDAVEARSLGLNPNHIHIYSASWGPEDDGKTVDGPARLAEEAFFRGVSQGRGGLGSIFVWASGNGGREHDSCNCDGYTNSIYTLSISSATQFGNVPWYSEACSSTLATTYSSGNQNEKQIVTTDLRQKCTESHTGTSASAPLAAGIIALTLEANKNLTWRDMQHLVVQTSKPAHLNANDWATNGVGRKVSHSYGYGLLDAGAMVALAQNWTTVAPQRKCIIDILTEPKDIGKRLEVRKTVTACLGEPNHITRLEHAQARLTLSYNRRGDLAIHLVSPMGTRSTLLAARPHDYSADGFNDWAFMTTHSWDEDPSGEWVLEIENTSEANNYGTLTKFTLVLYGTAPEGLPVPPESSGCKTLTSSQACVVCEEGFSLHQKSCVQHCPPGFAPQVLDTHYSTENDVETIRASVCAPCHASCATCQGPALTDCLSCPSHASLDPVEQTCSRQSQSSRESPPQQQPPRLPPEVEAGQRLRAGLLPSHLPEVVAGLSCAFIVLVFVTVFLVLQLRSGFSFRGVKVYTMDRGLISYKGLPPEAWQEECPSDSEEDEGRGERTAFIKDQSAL
How it was run: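 Recombinant human furin at 0.54 nM (Km 5.040 µM) in 100 mM Hepes pH 7.5, 1 mM CaCl2, 1 mM β-mercaptoethanol and 1.8 mg/mL BSA. Substrate pGlu-RTKR-AMC at 100 µM per well. Fluorescence read at ex 370 / em 460 nm. Ki derived by Cheng-Prusoff.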

[3] = target: T1, Proprotein convertase subtilisin/kexin type 6 (Homo sapiens, UniProt P29122); assay: Inhibition of recombinant human PACE4 using pGlu-Arg-Thr-Lys-Arg-AMC peptide as substrate by spectrofluorometry
T1 sequence (P29122 whole entry): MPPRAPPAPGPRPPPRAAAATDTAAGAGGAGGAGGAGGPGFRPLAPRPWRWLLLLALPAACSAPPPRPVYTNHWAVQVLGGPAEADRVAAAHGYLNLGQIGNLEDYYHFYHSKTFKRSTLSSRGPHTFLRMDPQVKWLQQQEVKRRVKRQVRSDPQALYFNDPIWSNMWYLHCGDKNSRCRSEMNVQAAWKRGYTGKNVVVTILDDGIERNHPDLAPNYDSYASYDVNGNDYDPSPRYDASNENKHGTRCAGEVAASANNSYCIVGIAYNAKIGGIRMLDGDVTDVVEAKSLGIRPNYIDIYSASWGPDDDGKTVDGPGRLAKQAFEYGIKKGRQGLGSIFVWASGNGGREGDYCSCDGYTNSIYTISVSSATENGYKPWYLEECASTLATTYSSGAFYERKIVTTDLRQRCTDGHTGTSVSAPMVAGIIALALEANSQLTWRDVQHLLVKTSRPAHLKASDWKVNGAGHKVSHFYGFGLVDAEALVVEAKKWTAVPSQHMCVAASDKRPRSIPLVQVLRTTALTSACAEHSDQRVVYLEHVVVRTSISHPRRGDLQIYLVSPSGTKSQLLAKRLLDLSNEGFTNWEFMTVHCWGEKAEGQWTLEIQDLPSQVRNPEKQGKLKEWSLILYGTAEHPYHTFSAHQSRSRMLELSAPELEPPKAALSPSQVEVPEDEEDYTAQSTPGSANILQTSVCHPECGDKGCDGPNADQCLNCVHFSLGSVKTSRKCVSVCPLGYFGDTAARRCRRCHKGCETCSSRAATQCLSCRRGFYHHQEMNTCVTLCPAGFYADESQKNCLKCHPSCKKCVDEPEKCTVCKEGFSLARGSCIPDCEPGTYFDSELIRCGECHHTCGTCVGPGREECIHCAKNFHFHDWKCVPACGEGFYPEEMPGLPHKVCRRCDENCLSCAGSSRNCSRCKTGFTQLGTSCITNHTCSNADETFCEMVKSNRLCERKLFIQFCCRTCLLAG

[4] = Drug uptake in human DU145 cells at 1 uM after 48 hrs using FITC-labeled compounds by propidium iodide/ trypan blue-dual staining based flow cytometry; assay type: ADME, cell-based; settings: du-145, 1 h, in the assay text read “1 hr” for “48 hrs”
How it was run: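 DU145 cells plated at 200000 per 100 mm dish and grown 48 h at 37 °C. FITC-labelled analogue added at 1 µM for 1 h at 37 °C. Cells harvested with 0.05% trypsin and washed in PBS. PI added at 10 µg/mL final just before acquisition. A parallel set was quenched with 0.04% trypan blue. Flow cytometry on ≥10000 events with 488/638 nm lasers.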

LNCaP [5] = assay: Antiproliferative activity against human LNCAP cells at <150 uM after 72 hrs by MTT assay; assay type: functional, cell-based
How it was run: (§2)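 Doses tested up to 150 µM. MTT read-out on DU145 (RPMI-1640, 5% FBS) or LNCaP (RPMI-1640, 10% FBS).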

DU-145 [6] = assay: Antiproliferative activity against human DU145 cells at <150 uM after 72 hrs by MTT assay; assay type: functional, cell-based; how it was run: as §2
[7] = Half life in human plasma; assay type: ADME, cell-free
[8] = Homo sapiens, LNCaP, 72 h, read-out: IC50
[9] = Homo sapiens, DU-145, 72 h, read-out: IC50

Row | Compound | Ratio Ki (Homo sapiens) | IC50 (LNCaP [1]; [8]) | IC50 (DU-145 [2]; [9]) | Ki (Furin) | Ki [3] | also measured
1 | CC(=O)N[C@H](CC(C)C)C(=O)N[C@@H](CC(C)C)C(=O)N[C@@H](CC(C)C)C(=O)N[C@@H](CC(C)C)C(=O)N[C@@H](CCCNC(=N)N)C(=O)N[C@H](C(=O)N[C@@H](CCCCN)C(=O)N[C@@H](CCCNC(=N)N)C(N)=O)C(C)C | 32 | – | – | – | – | –
2 | CC(=O)N[C@H](CC(C)C)C(=O)N[C@@H](CC(C)C)C(=O)N[C@@H](CC(C)C)C(=O)N[C@@H](CC(C)C)C(=O)N[C@@H](CCCNC(=N)N)C(=O)N[C@H](C(=O)N[C@@H](CCCCN)C(=O)NC/C=C/CNC(=N)N)C(C)C | 3 | 210000 nM | 40000 nM | 38 nM | 13 nM | –
3 | CC(C)C[C@H](NC(=O)[C@H](CC(C)C)NC(=O)[C@H](CC(C)C)NC(=O)[C@@H](CC(C)C)NC(=O)CCN)C(=O)N[C@@H](CCCNC(=N)N)C(=O)N[C@H](C(=O)N[C@@H](CCCCN)C(=O)NCc1ccc(C(=N)N)nc1)C(C)C | – | – | – | – | – | Drug uptake [4]: Active
4 | CC(=O)N[C@H](CC(C)C)C(=O)N[C@@H](CC(C)C)C(=O)N[C@@H](CC(C)C)C(=O)N[C@@H](CC(C)C)C(=O)N[C@@H](CCCNC(=N)N)C(=O)N[C@H](C(=O)N[C@@H](CCCCN)C(=O)NCc1ccc(C(=N)N)c(O)c1)C(C)C | 5 | 113000 nM | 50000 nM | 240 nM | 53 nM | –
5 | CC(=O)N[C@H](CC(C)C)C(=O)N[C@@H](CC(C)C)C(=O)N[C@@H](CC(C)C)C(=O)N[C@@H](CC(C)C)C(=O)N[C@@H](CCCNC(=N)N)C(=O)N[C@H](C(=O)N[C@@H](CCCCN)C(=O)NCc1ccc2c(N)noc2c1)C(C)C | 1 | – | – | 614 nM | 500 nM | IC50 (LNCaP [1]; lncap): Nd(Insoluble); IC50 (DU-145 [2]; du-145): Nd(Insoluble)
6 | CC(=O)N[C@H](CC(C)C)C(=O)N[C@@H](CC(C)C)C(=O)N[C@@H](CC(C)C)C(=O)N[C@@H](CC(C)C)C(=O)N[C@@H](CCCNC(=N)N)C(=O)N[C@H](C(=O)N[C@@H](CCCCN)C(=O)NCc1ccc2c(N)n[nH]c2c1)C(C)C | 1 | – | – | 825 nM | 700 nM | IC50 (LNCaP [1]; lncap): Nd(Insoluble); IC50 (DU-145 [2]; du-145): Nd(Insoluble)
7 | CC(=O)N[C@H](CC(C)C)C(=O)N[C@@H](CC(C)C)C(=O)N[C@@H](CC(C)C)C(=O)N[C@@H](CC(C)C)C(=O)N[C@@H](CCCNC(=N)N)C(=O)N[C@H](C(=O)N[C@@H](CCCCN)C(=O)N[C@H](CO)CCCNC(=N)N)C(C)C | – | – | – | 250 nM | 190 nM | Activity (LNCaP [5]): inactive; Activity (DU-145 [6]): inactive
8 | CC(=O)N[C@H](CC(C)C)C(=O)N[C@@H](CC(C)C)C(=O)N[C@@H](CC(C)C)C(=O)N[C@@H](CC(C)C)C(=O)N[C@@H](CCCNC(=N)N)C(=O)N[C@H](C(=O)N[C@@H](CCCCN)C(=O)NCc1ccc(C(=N)N)cc1)C(C)C (Ac-[dL]LLLRVK-{NH(4-amidinobenzyl)}) | 2 | – | – | – | – | –
9 | CC(=O)N[C@H](CC(C)C)C(=O)N[C@@H](CC(C)C)C(=O)N[C@@H](CC(C)C)C(=O)N[C@@H](CC(C)C)C(=O)N[C@@H](CCCNC(=N)N)C(=O)N[C@H](C(=O)N[C@@H](CCCCN)C(=O)NCc1c(F)c(F)c(C(=N)N)c(F)c1F)C(C)C | 2 | 230000 nM | 69000 nM | 600 nM | 240 nM | –
10 | CC(C)C[C@H](NC(=O)[C@H](CC(C)C)NC(=O)[C@H](CC(C)C)NC(=O)[C@@H](CC(C)C)NC(=O)CCN)C(=O)N[C@@H](CCCNC(=N)N)C(=O)N[C@H](C(=O)N[C@@H](CCCCN)C(=O)NCc1ccc(C(=N)N)cc1)C(C)C | – | – | – | – | – | Drug uptake [4]: Active
11 | CC(=O)N[C@H](CC(C)C)C(=O)N[C@@H](CC(C)C)C(=O)N[C@@H](CC(C)C)C(=O)N[C@@H](CC(C)C)C(=O)N[C@@H](CCCNC(=N)N)C(=O)N[C@H](C(=O)N[C@@H](CCCCN)C(=O)NCCc1ccc(C(=N)N)cc1)C(C)C | 2 | 80000 nM | 80000 nM | 41 nM | 17 nM | –
12 | CC(=O)N[C@H](CC(C)C)C(=O)N[C@@H](CC(C)C)C(=O)N[C@@H](CC(C)C)C(=O)N[C@@H](CC(C)C)C(=O)N[C@@H](CCCNC(=N)N)C(=O)N[C@H](C(=O)N[C@@H](CCCCN)C(=O)NCC#CCNC(=N)N)C(C)C | 2 | 125000 nM | 110000 nM | 60 nM | 32 nM | –
13 | Ac-LLLLRVKR-NH2 | – | 45000 nM | 25000 nM | – | – | half-life [7]: 1.7 h
14 | CC(=O)N[C@H](CC(C)C)C(=O)N[C@@H](CC(C)C)C(=O)N[C@@H](CC(C)C)C(=O)N[C@@H](CC(C)C)C(=O)N[C@@H](CCCNC(=N)N)C(=O)N[C@H](C(=O)N[C@@H](CCCCN)C(=O)NCc1ccc(C(=N)N)c(N)c1)C(C)C | 4 | 58000 nM | 61000 nM | 60 nM | 14 nM | –
15 | CC(=O)N[C@H](CC(C)C)C(=O)N[C@@H](CC(C)C)C(=O)N[C@@H](CC(C)C)C(=O)N[C@@H](CC(C)C)C(=O)N[C@@H](CCCNC(=N)N)C(=O)N[C@H](C(=O)N[C@@H](CCCCN)C(=O)NCc1ccc(C(=N)N)nc1)C(C)C | 8 | 140000 nM | 130000 nM | 21.5 nM | 2.6 nM | –
